Active and inactive are the calls of the source. The calls are words filed in the database; no cut-off is given here.

Here are results for ten compounds from ChEMBL document CHEMBL1152565, “Furo[3',2':3,4]naphtho[1,2-d]imidazole derivatives as potential inhibitors of inflammatory factors in sepsis” (Bioorg Med Chem, 2009).

Data set [1] concerns RAW264.7. In words: Inhibition of LPS-induced nitric oxide accumulation in mouse RAW264.7 cells. It counts as functional, cell-based. The essentials: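 RAW 264.7 macrophages grown in DMEM with 5% FBS at 37 °C, 5% CO2, and stimulated with LPS. Nitrite accumulated in medium read with Griess reagent (sulfanilamide/N-(1-naphthyl)ethylenediamine in phosphoric acid, 5 min) at OD550 against sodium nitrite standard in culture medium. IC50 as means ± SE of at least three experiments.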

Data set [2] can be described thus: Antiinflammatory activity against Sprague-Dawley rat neutrophils assessed as inhibition of fMLP/cytochalasin B-induced lysozyme release. The class given is functional, cell-based. The conditions noted are these: Neutrophil. A digest of the protocol: (§1)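 Rat (Sprague-Dawley) peripheral blood neutrophils incubated with test compound 5 min at 37 °C, then stimulated with fMLP (0.3 μM)/cytochalasin B (5 μg/ml) for 45 min. β-Glucuronidase and lysozyme measured in supernatant. Compound stocks in DMSO; final DMSO <0.5% (v/v). Means ± SE of at least three separate experiments.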

The species entered for data set [3] is Rattus norvegicus. In words: Inhibition of PMA-induced superoxide generation in Sprague-Dawley rat neutrophils. The conditions noted are these: Neutrophil. It counts as functional. The essentials: (§2)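 Sprague-Dawley rat peripheral blood neutrophils preincubated with compound 5 min at 37 °C, then stimulated 30 min with fMLP (0.3 μM)/CB (5 μg/mL) or PMA (3 nM) in presence of cytochrome c. Superoxide quantified as superoxide dismutase-inhibitable cytochrome c reduction. Final DMSO <0.5% (v/v). IC50 as means ± SE, at least three separate experiments.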

A further data set relates to Neutrophil. In words: Inhibition of fMLP-induced superoxide generation in Sprague-Dawley rat neutrophils. It counts as functional, cell-based. A digest of the protocol: as §2
In data set [4] the test system is Rattus norvegicus. The data set can be described thus: Inhibition of sepsis-induced PGE2 production in cecal ligation and puncture Sprague-Dawley rat model serum at 10 mg/kg, ip treated 1 hr before surgery measured after 24 hrs of surgery by ELISA. It counts as functional. The conditions noted are these: route intraperitoneal. The essentials:
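Sprague-Dawley rats aged 6–8 weeks (3–4 per group) pretreated intraperitoneally with 10 mg/kg compound or hydrocortisone 1 h before cecal ligation and puncture, saline-resuscitated after. Blood taken from portal vein 24 h post-surgery, centrifuged 3000 rpm 20 min, serum stored at -70 °C. PGE2 measured by ELISA; average of three independent studies.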
(In an ELISA, binding on a coated surface is turned into a signal by an enzyme label.)

The test system of data set [5] is RAW264.7. In words: Inhibition of LPS-induced iNOS protein expression in mouse RAW264.7 cells after 2 hrs by Western blot. The class given is functional, cell-based. A digest of the protocol:
(§3)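 RAW 264.7 cells (5×10^5 cells/well) pretreated with compound 2 h, then stimulated with LPS 0.1 μg/mL for 24 h. Lysed in RIPA buffer, protein measured by Bradford, 15 μg run on 8% SDS–PAGE and immunoblotted for iNOS with ECL detection. Bands quantified densitometrically relative to β-actin.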

Data set [6] in a line: Antiinflammatory activity against Sprague-Dawley rat neutrophils assessed as inhibition of fMLP/cytochalasin B-induced beta-glucuronidase release. It counts as functional, cell-based. The conditions noted are these: Neutrophil. A digest of the protocol: as §1
Data set [7] has as its system Rattus norvegicus. In words: Inhibition of iNOS mRNA expressing in cecal ligation and puncture Sprague-Dawley rat model at 10 mg/kg, ip treated 1 hr before surgery measured after 24 hrs of surgery by PCR amplification. The conditions noted are these: route intraperitoneal. The class given is functional. A digest of the protocol: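 Sprague-Dawley rats aged 6–8 weeks, 3–4 per group, given compound or hydrocortisone 10 mg/kg by intraperitoneal injection 1 h before cecal ligation and puncture. Resuscitated with 1 mL normal saline after surgery; sham animals handled identically. Lung tissue collected 24 h post-surgery; iNOS mRNA band intensities normalized to GAPDH.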

Data set [8] deals with RAW264.7. In words: Inhibition of LPS-induced iNOS protein expression in mouse RAW264.7 cells at 5 uM after 2 hrs by Western blot. The class given is functional, cell-based. The essentials: as §3
Data set [9] relates to RAW264.7. In words: Cytotoxicity against mouse RAW264.7 cells up to 10 uM after 24 hrs by methylene blue assay. The class given is cell-based. To be noted: raw264.7, 24 h. A digest of the protocol:
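RAW 264.7 cells seeded at 2×10^5 cells/well, given LPS plus various compound concentrations for 24 h. Stained with 1% methylene blue for 40 min, washed, dye released with 1% sarcosyl for 4 h, absorbance read at 570 nm. LPS-treated cells without compound set as 100% survival.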

For `CC(=N)NCc1cccc(CN)c1` [1400W], in the data set with RAW264.7 [1], the IC50 (usually the midpoint of a concentration-inhibition curve) is 2.7 µM.

With `O=[N+]([O-])c1ccc(/C=C/c2nc3c4ccccc4c4occc4c3[nH]2)o1`, the IC50 with RAW264.7 [1] is 1.3 µM; in [2] it was over 30 µM; in the data set filed under Rattus norvegicus [3], over 30 µM; in the data set with Neutrophil, over 30 µM; in [6], over 30 µM. Also, the figures for the inhibition in vivo at 10 mg/kg in the data set on Rattus norvegicus [4] and with Rattus norvegicus [7] were 150% and 30%, respectively. Besides, in the data set on RAW264.7 [5], the inhibition result was “Dose-dependent effect”. Besides, the inhibition result in the data set with RAW264.7 [8] was “Active”. The Activity entry with RAW264.7 [9] was “Non-toxic”.

In the case of `c1coc(-c2nc3c4ccccc4c4occc4c3[nH]2)c1`, the IC50 is 11.9 µM with RAW264.7 [1]; 19.5 µM in data set [2]; over 30 µM in the data set filed under Rattus norvegicus [3]; over 30 µM with Neutrophil; 11.3 µM in data set [6]. Also, the inhibition entry with RAW264.7 [5] was “Dose-dependent effect”. Also, in the data set on RAW264.7 [9], the Activity result is “Non-toxic”.

In the case of `c1ccc2c(c1)[I+]c1ccccc1-2` [DIPHENYLENEIODONIUM CHLORIDE], the IC50 in the data set listed under Rattus norvegicus [3] was 4.3 µM; in the data set with Neutrophil, 5.2 µM.

On to `c1ccc2c(c1)c1nc[nH]c1c1ccoc21`, for which the IC50 (in the data set with RAW264.7 [1]; in data set [2]; in the data set filed under Rattus norvegicus [3]; in the data set with Neutrophil; in [6]) was over 30 µM throughout.

With `c1ccc(-c2nc3c4ccccc4c4occc4c3[nH]2)cc1`, the IC50 in the data set with RAW264.7 [1] is over 10 µM; in data set [2] it was 16.3 µM; in the data set listed under Rattus norvegicus [3] it was over 30 µM; in the data set with Neutrophil it was over 30 µM; in data set [6], 11.4 µM.

In the case of `O=[N+]([O-])c1ccc(-c2nc3c4ccccc4c4occc4c3[nH]2)o1`, the IC50 was 1.5 µM with RAW264.7 [1]; over 30 µM in data set [2]; over 30 µM in the data set listed under Rattus norvegicus [3]; over 30 µM in the data set on Neutrophil; over 30 µM in data set [6]. Besides, in the data set on RAW264.7 [5], the inhibition result was “Dose-dependent effect”. Further, the Activity entry in the data set with RAW264.7 [9] is reported as “Non-toxic”.

For the compound `O=[N+]([O-])c1ccc(-c2nc3c4ccccc4c4occc4c3[nH]2)cc1`, the IC50 in the data set with RAW264.7 [1] was over 10 µM; in data set [2] it was over 10 µM; in the data set listed under Rattus norvegicus [3] it was over 30 µM; in the data set with Neutrophil, over 30 µM; in data set [6], over 10 µM.

On to `O=Cc1ccc(-c2nc3c4ccccc4c4occc4c3[nH]2)cc1`, for which the IC50 in the data set with RAW264.7 [1] is over 10 µM; in [2], 7.4 µM; in the data set filed under Rattus norvegicus [3], over 30 µM; in the data set on Neutrophil it was over 30 µM; in data set [6], 5 µM.

With `CN1CCN(CCCN2c3ccccc3Sc3ccc(C(F)(F)F)cc32)CC1` [TRIFLUOPERAZINE], the figures for the IC50 in data set [2] and in data set [6] were 11.9 µM and 12.5 µM, respectively.
